OXTR ag: human OXTR agonists, primary screen, fluorescence, CHO-OTR cells, Fluo-8 calcium. activation, % at 3 µM. actives 0.32% (n = 320,000). Oxytocin receptor (Homo sapiens), P30559. Fluo-8 calcium fluorescence; normalized: DMSO 0%, oxytocin 100%;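 active means activation above the mean of all tested compounds plus 3 SD, cutoff set per screening run, cut at about 20% in these data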;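 further: peak over basal fluorescence ratio from a 100 s FLIPR kinetic read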
OXTR potentiator: human OXTR potentiators, primary screen, fluorescence, CHO-OTR cells, Fluo-8 calcium; Fluo-8 calcium fluorescence, potentiator mode; 0% = oxytocin EC15, 100% = EC100; activation, % at 3 µM; actives 0.061% (n = 320,000); AID 2445, 2010;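 active means activation above that plate's cutoff, the mean activation of tested compounds plus 3 SD, cut at about 6.6% in these data, passing the limit was not always enough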;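 further: 100% uses oxytocin at 75 nM as the full agonist control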
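Measured by – Fluo-8 calcium dye fluorescence · Test system – human OTR in CHO cells · Dosing – one concentration, 3.0 µM compound · Controls – EC15 oxytocin alone as 0%, 75 nM oxytocin as 100% · Evaluation – normalized max/min fluorescence ratio, % activation · Timing – 6 min pre-incubation, 100 s read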
V1aR counter: agonists of human V1a receptor, primary screen, counter-screen for OXTR agonist project, fluorescence, CHO-V1R cells; Vasopressin V1a receptor (Homo sapiens), P37288; Fluo-8 calcium fluorescence, agonist mode; 0% DMSO, 100% 3 nM vasopressin; activation, % at 3 µM; actives 0.25% (n = 320,000);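 active means activation above the mean activation of all tested compounds plus 3 SD, per screening run, cut at about 20% in these data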;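 further: signal is peak over basal fluorescence ratio across a 100 second FLIPR read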
Target sequence (P37288 whole entry, looked up): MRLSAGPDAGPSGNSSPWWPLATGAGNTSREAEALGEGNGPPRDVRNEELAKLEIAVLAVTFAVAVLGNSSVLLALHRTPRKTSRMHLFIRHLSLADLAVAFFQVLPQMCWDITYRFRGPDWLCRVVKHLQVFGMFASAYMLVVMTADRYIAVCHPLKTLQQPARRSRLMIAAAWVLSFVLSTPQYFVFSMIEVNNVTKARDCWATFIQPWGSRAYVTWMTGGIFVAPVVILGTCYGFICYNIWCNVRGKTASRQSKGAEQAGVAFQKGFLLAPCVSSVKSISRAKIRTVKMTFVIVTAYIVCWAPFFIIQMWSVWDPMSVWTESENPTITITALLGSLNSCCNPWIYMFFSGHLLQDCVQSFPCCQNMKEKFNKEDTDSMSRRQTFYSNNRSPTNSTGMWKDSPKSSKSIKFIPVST
TAAR1 ag: human TAAR1 agonists, primary screen, Fluo-8 calcium fluorescence, CHO RD-HGA16 cells. activation, % at 3 µM. Trace amine-associated receptor 1 (Homo sapiens), Q96RJ0. vehicle wells 0%, saturating PEA agonist 100%. actives 0.99% (n = 360,000);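 active means activation above the mean activation of all test compounds in the run plus 3 SD, cut at about 38% in these data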
Target sequence (Q96RJ0 whole entry, looked up): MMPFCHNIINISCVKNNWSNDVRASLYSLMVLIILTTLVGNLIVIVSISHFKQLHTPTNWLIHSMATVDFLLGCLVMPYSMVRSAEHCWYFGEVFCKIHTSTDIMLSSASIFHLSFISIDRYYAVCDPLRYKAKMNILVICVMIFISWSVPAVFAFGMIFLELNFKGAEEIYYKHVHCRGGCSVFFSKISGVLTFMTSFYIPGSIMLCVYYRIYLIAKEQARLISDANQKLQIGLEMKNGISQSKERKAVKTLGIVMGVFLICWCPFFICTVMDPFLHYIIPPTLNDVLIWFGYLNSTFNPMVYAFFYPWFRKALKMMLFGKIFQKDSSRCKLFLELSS
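Signal – calcium-sensitive Fluo-8 signal, excitation 470-495, emission 515-575 nm · System – RD-HGA16 (CHO) cells co-expressing Gα16 and hTAAR1 · Incubation – 17-24 h seeding, 75 min 37 °C dye, 30 min RT · Compound dosing – 3 µM single concentration · Repeats – no replicates (n 1)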
TAAR1 antag: human TAAR1 antagonists, primary screen, Fluo-8 calcium fluorescence, CHO RD-HGA16 cells. Trace amine-associated receptor 1 (Homo sapiens), Q96RJ0. antagonist. inhibition, % at 3 µM. actives 1.5% (n = 360,000). AID 624466, 2012;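 active means inhibition above a per-plate cutoff, the mean inhibition of test compounds on that plate plus 3 SD, cut at about 49% in these data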;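 further: 0% = DMSO plus EC80 beta-PEA response and 100% = DMSO alone without agonist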
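Material: CHO RD-HGA16 cells bearing hTAAR1; compound dosing: one-point dosing, 3 µM nominal final; schedule: dye loading 75 min at 37 °C, then 30 min room temperature; measured by: calcium fluorescence with Fluo-8; control set: vehicle and agonist controls; replication: n of 1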
TAAR1 ag conf: human TAAR1 agonists, retest of hits, confirmation, Fluo-8 calcium fluorescence, CHO RD-HGA16 cells. scaled: DMSO 0%, maximal phenethylamine 100%. activation, % at 3 µM. actives 82% (n = 2,400). shares compounds with TAAR1 ag. AID 651783, 2012;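 active means activation above a cutoff set at the run's mean compound activation plus 3 SD, cut at about 39% in these data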
Ga16 nonsel ag: nonselective calcium mobilization agonists, CHO-Ga16 cells, counter-screen for hTAAR1 agonist project, cell-based, fluorescence, CHO-Ga16 parental line; shares compounds with TAAR1 ag; Fluo-8 calcium fluorescence; normalized to maximal ATP response, DMSO zero; activation, % at 3 µM; actives 50% (n = 2,400); AID 651787, 2012;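 active means activation above the run cutoff, the mean activation over all tested wells plus 3 SD, cut at about 12% in these data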;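 further: 0% = DMSO wells and 100% = maximal ATP response on the peak over basal ratio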
TAAR1 desensitize: TAAR1 desensitization by agonist hits, confirmation, counter-screen for TAAR1 agonist project, cell-based, fluorescence, tachyphylaxis; shares compounds with TAAR1 ag; CHO RD-HGA16 hTAAR1, Fluo-8 calcium, beta-PEA response inhibition; inhibition, % at 3 µM; actives 46% (n = 2,400); AID 651951, 2012;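 active means inhibition above the run cutoff, the mean inhibition of all test compounds plus 3 SD, cut at about 49% in these data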;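 further: beta-PEA stimulus applied at its EC80; loss of beta-PEA calcium signal after compound pretreatment read as receptor desensitization; 0% = DMSO with beta-PEA at EC80 and 100% = DMSO alone without agonist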
Ga16 nonsel ant: inhibition of ATP-evoked calcium response in CHO-Ga16 cells, counter-screen for TAAR1 agonist project, cell-based, fluorescence; shares compounds with TAAR1 ag; CHO-Ga16 ATP-induced calcium, Fluo-8 fluorescence; inhibition, % at 3 µM; actives 39% (n = 2,400); AID 651952, 2012;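 active means inhibition above the plate's mean compound inhibition plus 3 SD, computed per plate, cut at about 22% in these data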;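 further: 0% = EC80 ATP with DMSO and 100% = DMSO wells without ATP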
* = called active by the depositor; nt = no result given. An excerpt weighted towards active compounds, which were near 2.3% of everything screened.

SMILES | OXTR ag | OXTR potentiator | V1aR counter | TAAR1 ag | TAAR1 antag | TAAR1 ag conf | Ga16 nonsel ag | TAAR1 desensitize | Ga16 nonsel ant
OC(c1ccccc1)(c1ccccc1)C1CCN(CCCOc2cccc(F)c2)CC1 | nt | nt | nt | 45* | 40 | 16 | 10 | 14 | 16
O=C(Cc1cccc(NC(=O)C2CCN(C(=O)C3CCCCC3)CC2)c1)Nc1cccc(C(=O)N2CCCC2)c1 | -2 | 4 | 0 | 11 | -6 | nt | nt | nt | nt
S=C(SSC(=S)N1CCOCC1)N1CCOCC1 | nt | nt | nt | 56* | -4 | 54* | 23* | 11 | 10
COc1ccc(CN2CCNC(=O)C2CC(=O)NC2Cc3ccccc3C2)c(OC)c1 (centres undefined) | -1 | -11 | 0 | 46* | -26 | 54* | 7 | -5 | 1
OC(CNCCc1ccccc1)c1ccccc1 (centres undefined) | 0 | -1 | 0 | 53* | 1 | 31 | 1 | 12 | 10
O=C1NC(Cc2ccccc2)c2nc3cc(F)ccc3c(=O)n2-c2cc(Cl)ccc21 (centres undefined) | 4 | 3 | 2 | 72* | 24 | 50* | 17* | 14 | 12
O=c1[nH]c2ccc(NC(=S)Nc3ccc(Cl)cc3)cc2[nH]1 | 0 | -6 | 1 | 53* | 8 | 58* | 11 | 34 | 29*
CN(C)C1=NC[C@H](Cc2ccccc2)N1CCCC1CCCC1 | 4 | -4 | 2 | 45* | -15 | 22 | 7 | 20 | 14
O=C(/C=C/c1ccco1)N1CCCC(c2ccccc2)C1 (centres undefined) | -2 | -1 | 0 | 49* | 18 | 33 | -1 | 31 | 7
[N-]=[N+]=NCCN1CCN(CCc2ccccc2)CCC1=O | 0 | -5 | 0 | 3 | 14 | nt | nt | nt | nt
CC1(c2ccc3noc(-c4cccc(F)c4)c3c2)OCCO1 | -2 | -8 | 1 | 1 | 6 | nt | nt | nt | nt
Nc1nnc(SCc2ccccc2F)s1 | 0 | -9 | 1 | 1 | 1 | nt | nt | nt | nt
CN(Cc1ccc(Cl)c(Cl)c1)C(c1cc2ccccc2o1)c1nnnn1C(C)(C)C (centres undefined) | nt | nt | nt | 1 | -33 | nt | nt | nt | nt
Cc1cc(NC(=O)CN2C(=O)NC(C)(c3ccccc3Cl)C2=O)no1 (centres undefined) | 2 | 4 | 1 | 1 | 7 | nt | nt | nt | nt
NS(=O)(=O)c1ccc(CCNc2cc(=O)n(Cc3ccc(F)cc3)c(=O)[nH]2)cc1 | -1 | -2 | 1 | 2 | 17 | nt | nt | nt | nt
CCOC(=O)Cc1csc(NC(=O)/C=C\c2ccccc2Cl)n1 | 1 | -10 | 1 | 6 | 8 | nt | nt | nt | nt
COc1ccc2[nH]c(=O)c(CN(CCc3ccccc3)Cc3nnnn3CC3CCCO3)cc2c1 (centres undefined) | 0 | -5 | 0 | 84* | 72* | 88* | 8 | 81* | 25*
O=[N+]([O-])c1ccc(N/N=C/c2cccc(O)c2)cc1 | 3 | -6 | 6 | 59* | 46 | 43* | 7 | 25 | 16
O=C(O)c1ccccc1C(=O)NCCc1ccc(Cl)cc1 | 1 | 3 | 1 | 60* | 17 | 61* | 7 | 27 | 9
COc1ccc(-n2nc(C(=O)NCC(=O)NCCCN3CC(C)CC(C)C3)c3ccccc3c2=O)cc1OC (centres undefined) | 0 | -1 | 0 | -3 | 6 | nt | nt | nt | nt
CCCCn1c(N)c(N(CCC(C)C)C(=O)CSc2nncn2-c2ccccc2)c(=O)[nH]c1=O | 0 | -8 | 0 | 2 | -6 | nt | nt | nt | nt
O=C(Nc1ccnn1C1CCN(Cc2cc3ccccc3[nH]2)CC1)C1CCOC1 (centres undefined) | 0 | -11 | 2 | 58* | 83* | 31 | 23* | 63* | 66*
Cc1ccc(Nc2cc(C)c3c(O)cccc3n2)cc1C | 12 | -6 | 8 | 98* | 54* | 96* | 28* | 87* | 25*
Cc1ccc(-c2nc(CS(=O)CC(=O)N3CCN(c4ccccc4)CC3)c(C)o2)cc1 (centres undefined) | 4 | -9 | 4 | 1 | -9 | nt | nt | nt | nt
COc1ccc(Sc2cccc(Cl)c2)c(C(=O)O)c1 | nt | nt | nt | -1 | -14 | nt | nt | nt | nt
SMILES | OXTR ag | OXTR potentiator | V1aR counter | TAAR1 ag | TAAR1 antag | TAAR1 ag conf | Ga16 nonsel ag | TAAR1 desensitize | Ga16 nonsel ant
CCOc1cccc(-c2c(C(=O)N/N=C/c3ccsc3)nnn2-c2nonc2N)c1 | 25* | -7 | 24* | 118* | 20 | 136* | 93* | 67* | 27*
CCNC(=S)NNC(=O)c1cc(-c2ccc(OC)cc2)nc2ccccc12 | 0 | -7 | 2 | 0 | 11 | nt | nt | nt | nt
C=CCN1C(=O)C(CC(=O)O)SC1=Nc1ccc(C(=O)O)cc1 (centres undefined) | 0 | -6 | 1 | 0 | -6 | nt | nt | nt | nt
CCOc1ccccc1OC(C)C(=O)Nc1ccc(S(=O)(=O)N2CCCC2)cc1 (centres undefined) | -2 | -3 | 1 | -1 | -6 | nt | nt | nt | nt
C=CCNC(=S)N(C)[C@H]1C[C@H]2c3cc(-c4ccccc4C)ccc3CCN2C[C@H]1[C@H](C)O | nt | nt | nt | 2 | -27 | nt | nt | nt | nt
CC(C)c1ccc(N2C(=O)[C@@H]3Cc4ccccc4CN3C2=O)cc1 | 12 | -24 | 3 | 84* | 82* | 77* | 46* | 64* | 47*
O=c1c2cc([N+](=O)[O-])ccc2nc(CN2CCN(c3ccccn3)CC2)n1-c1ccccc1F | 0 | -3 | 0 | 6 | 29 | nt | nt | nt | nt
O=C(O)CCCNS(=O)(=O)/C=C/c1ccccc1 | 0 | -3 | 1 | 4 | -8 | nt | nt | nt | nt
O=c1c2ccc(Cl)cc2nc(-c2cccc(C(F)(F)F)c2)n1O | 10 | -13 | 5 | 52* | 2 | 22 | 32* | 8 | 11
CC(NCC(O)COCCC12CC3CC(CC(C3)C1)C2)c1ccccc1 (centres undefined) | 9 | -6 | 5 | 84* | 87* | 70* | 42* | 77* | 64*

Source: PubChem BioAssay
